# Laboratory results as given in PubChem BioAssay AID623887 (Johns Hopkins Ion Channel Center, 2012).
# Values joined by “and” are separate entries in the source; they are usually repeats but may differ in a detail not shown here. Equal values may be shown once. Active and inactive are the calls of the source.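 How the source made its calls: active means blocks the KCNK9 potassium channel at some tested concentration and gives a dose response curve; inactive means the rest.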
# Molecular target: Potassium channel subfamily K member 9 (Homo sapiens) (UniProt Q9NPC2)
# Sequence (Q9NPC2 whole entry, looked up): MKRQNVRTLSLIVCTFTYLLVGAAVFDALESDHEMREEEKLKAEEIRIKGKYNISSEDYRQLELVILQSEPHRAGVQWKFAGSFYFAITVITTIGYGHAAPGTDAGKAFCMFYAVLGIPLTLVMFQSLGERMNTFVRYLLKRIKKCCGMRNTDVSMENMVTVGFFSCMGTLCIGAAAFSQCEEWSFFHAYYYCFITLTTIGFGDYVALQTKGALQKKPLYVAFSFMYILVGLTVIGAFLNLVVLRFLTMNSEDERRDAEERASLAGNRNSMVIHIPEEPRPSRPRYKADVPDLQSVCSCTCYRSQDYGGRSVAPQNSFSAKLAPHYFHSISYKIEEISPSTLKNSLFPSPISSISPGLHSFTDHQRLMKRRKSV
# Assay: KCNK9 two-pore potassium channel inhibitors, SAR follow-up, cell-based, round 4 (AID 623887)
# Details: HEK293-KCNK9 thallium flux, FluxOR fluorescence
# How it was run: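 System: Tetracycline-induced HEK293 cells stably expressing the KCNK9 channel | Also added: Potassium/thallium sulfate stimulus buffer (5x stock) | Doses: Concentration series | Schedule: 90 min dye loading, then 20 min compound preincubation at room temperature | Detection: Kinetic FluxOR fluorescence of thallium influx, 110 s after stimulus | Repeats: Replicate measurements at each compound concentration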
row,Structure (SMILES),IC50
1,COc1cccc(-c2n[nH]c(=S)n2[C@H](C)C2CCCCC2)c1,3420 nM
2,CC(C1CC2CCC1C2)n1c(SCCc2cccc(O)c2)nnc1-c1ccco1 (stereo not drawn),1830 nM
3,CC(C1C[C@H]2CCC1C2)n1c(-c2ccsc2)n[nH]c1=S (stereo partly drawn),582 nM
4,COc1cccc(CCSc2nnc(-c3ccco3)n2C(C)C2CC3CCC2C3)c1 (stereo not drawn),1190 nM
5,CC(C1CC2CCC1C2)n1c(SCC(=O)N2CCN(C)CC2)nnc1-c1ccco1 (stereo not drawn),28000 nM
6,C[C@@H]([C@@H]1CC2CC[C@H]1C2)n1c(-c2ccco2)n[nH]c1=S,181 nM and 128 nM
7,COc1ccc(NC(=O)CSc2nnc(-c3ccco3)n2C(C)C2CC3CCC2C3)cc1OC (stereo not drawn),18300 nM
8,COc1ccc(CC(=O)NCc2ccccc2-c2ccccc2C(=O)NCc2ccc(F)cc2F)cc1,3200 nM
9,COc1ccc(C(=O)CCSc2nnc(-c3ccco3)n2C(C)C2CC3CCC2C3)cc1OC (stereo not drawn),663 nM
10,C[C@H](C1CCCCC1)n1c(-c2ccccc2F)n[nH]c1=S,683 nM
11,COc1cccc(-c2nnc(SSc3nnc(-c4cccc(OC)c4)n3C(C)C3CC4CCC3C4)n2C(C)C2CC3CCC2C3)c1 (stereo not drawn),28000 nM
12,CC(C1CC2CCC1C2)n1c(SCCc2ccccn2)nnc1-c1ccco1 (stereo not drawn),3090 nM
13,C[C@@H]([C@@H]1CC2CC[C@H]1C2)n1c(-c2ccsc2)n[nH]c1=S,146 nM and 544 nM

# The next lines start with the values.
row,IC50,Structure (SMILES)
1,547 nM,COc1ccc(CSc2nnc(-c3ccco3)n2C(C)C2CC3CCC2C3)cc1OC (stereo not drawn)
2,467 nM,COc1cccc(-c2n[nH]c(=S)n2[C@H](C)[C@@H]2CC3CC[C@H]2C3)c1
3,428 nM,C[C@H](C1CCCCC1)n1c(-c2ccsc2)n[nH]c1=S
4,223 nM,CC(C1CC2CCC1C2)n1c(-c2ccco2)nn(CCc2ccncc2)c1=S (stereo not drawn)
5,180 nM,CC([C@@H]1CC2CC[C@H]1C2)n1c(-c2ccsc2)n[nH]c1=S (stereo partly drawn)
6,169 nM,C[C@H]([C@@H]1CC2CC[C@H]1C2)n1c(-c2ccccc2F)n[nH]c1=S
7,141 nM,CCCC(=O)C1CCN(c2ncnc3c2CN(C(=O)c2ccc(-c4ccccc4)cc2)CC3)CC1
8,53 nM,C[C@H]([C@@H]1CC2CC[C@H]1C2)n1c(-c2ccco2)n[nH]c1=S

# Same assay, conditions: HEK293-KCNK9 thallium flux, FluxOR fluorescence; at 30 µM (top of the series)
row,"flux ratio, lower = inhibition",Structure (SMILES)
1,inactive,CC(C1CCN(C)CC1)n1c(-c2ccco2)n[nH]c1=S (stereo not drawn)
2,inactive,CC(C1CC2CCC1C2)n1c(SCCN2CCOCC2)nnc1-c1ccco1 (stereo not drawn)
